ChEMBL document CHEMBL3596119, “Synthesis and biological characterization of a promising F-18 PET tracer for vesicular acetylcholine transporter” (Bioorg Med Chem, 2015)

What was measured:
[1] = target: T1, Vesicular acetylcholine transporter (Homo sapiens, UniProt Q16572); assay: Displacement of [3H]-vesamicol from human VAChT after 24 hrs by liquid scintillation spectrometry analysis
T1 sequence (Q16572 whole entry): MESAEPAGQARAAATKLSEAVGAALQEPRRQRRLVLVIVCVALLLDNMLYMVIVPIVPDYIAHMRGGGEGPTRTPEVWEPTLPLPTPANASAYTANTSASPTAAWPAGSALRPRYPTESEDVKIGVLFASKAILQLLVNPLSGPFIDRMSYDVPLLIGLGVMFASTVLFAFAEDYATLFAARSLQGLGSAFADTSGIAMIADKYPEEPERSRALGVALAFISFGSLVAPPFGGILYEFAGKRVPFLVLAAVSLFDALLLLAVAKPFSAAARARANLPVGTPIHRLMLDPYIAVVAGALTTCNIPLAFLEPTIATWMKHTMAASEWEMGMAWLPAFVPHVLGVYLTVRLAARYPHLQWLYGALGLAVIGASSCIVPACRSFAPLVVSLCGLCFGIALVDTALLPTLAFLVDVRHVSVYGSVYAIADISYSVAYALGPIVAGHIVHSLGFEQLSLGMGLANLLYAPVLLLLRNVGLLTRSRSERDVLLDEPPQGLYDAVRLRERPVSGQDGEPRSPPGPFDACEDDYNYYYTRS

[2] = target: Sigma non-opioid intracellular receptor 1 (Cavia porcellus, UniProt Q60492); assay: Displacement of (+)-[3H]pentazocine from sigma1 receptor in guinea pig brain membrane homogenates; assay type: cell membranes
Chain of Sigma non-opioid intracellular receptor 1 (Q60492 whole entry): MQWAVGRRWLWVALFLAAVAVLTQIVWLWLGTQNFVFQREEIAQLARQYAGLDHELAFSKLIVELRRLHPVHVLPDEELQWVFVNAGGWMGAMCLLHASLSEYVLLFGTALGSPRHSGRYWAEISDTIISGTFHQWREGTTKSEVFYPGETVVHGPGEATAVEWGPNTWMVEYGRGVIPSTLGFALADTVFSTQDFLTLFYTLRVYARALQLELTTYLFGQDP
In short: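 Run on guinea pig brain membrane homogenate (~300 μg protein) with 5 nM (+)-[3H]pentazocine. 10 μM haloperidol defined nonspecific binding. IC50 came from nonlinear regression with a one-site fit.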

[3] = Displacement of [3H]DTG from sigma2 receptor in rat liver membrane homogenates; assay type: cell membranes
In short: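 Run on rat liver membrane homogenate (~300 μg protein) with ~5 nM [3H]DTG plus 1 μM (+)-pentazocine to mask σ1 sites. 10 μM haloperidol defined nonspecific binding. IC50 came from nonlinear regression.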

Row | SMILES | Ki [1] [nM] | Ki [2] [nM] | Ki [3] [nM]
1 | O=C(c1ccc(OCCF)cc1)C1CCN([C@@H]2Cc3ccccc3C[C@H]2O)CC1 | 1.74 | 13.2 | 1880
2 | O=C(c1ccc(OCCOCCF)cc1)C1CCN([C@@H]2Cc3ccccc3C[C@H]2O)CC1 | 0.87 | 1580 | 8200
3 | O=C(c1ccc(F)cc1)C1CCN(C2Cc3c(cccc3OCCF)CC2O)CC1 (single isomer, unassigned; (-)) | – | – | > 10000
4 | O=C(c1ccc(F)cc1)C1CCN(C2Cc3c(cccc3OCCF)CC2O)CC1 (single isomer, unassigned; (+)) | – | – | 7800
5 | O=C(c1ccc(F)cc1)C1CCN([C@@H]2Cc3c(O)cccc3C[C@H]2O)CC1 | 4.64 | 8640 | 1850
6 | O=C(c1ccc(OCCOCCOCCF)cc1)C1CCN([C@@H]2Cc3ccccc3C[C@H]2O)CC1 | 1.23 | > 10000 | > 10000
7 | O[C@@H]1CCCC[C@H]1N1CCC(c2ccccc2)CC1 [VESAMICOL] | – | – | 346
8 | O=C(c1ccc(F)cc1)C1CCN([C@@H]2Cc3c(cccc3OCCF)C[C@H]2O)CC1 (racemic) | – | 821 | > 10000
9 | O=C(c1ccc(F)cc1)c1cccc2c1C[C@@H](N1CCC(c3ccccc3)CC1)[C@H](O)C2 | – | – | 251
10 | O=C(c1ccc(F)cc1)C1CCN([C@@H]2Cc3cccc(OCCF)c3C[C@H]2O)CC1 (racemic) | – | > 10000 | 7140
11 | O=C(c1ccc(F)cc1)C1CCN([C@@H]2Cc3cccc(O)c3C[C@H]2O)CC1 | 56.2 | 28.7 | 2600
